Test results reported in ChEMBL document CHEMBL4311965, “Antimicrobial activity of amphipathic α,α-disubstituted β-amino amide derivatives against ESBL - CARBA producing multi-resistant bacteria; effect of halogenation, lipophilicity and cationic character” (Eur J Med Chem, 2019).
In brackets after ≈: the same amount, converted by molar mass.

Legend:
[1] = system: Corynebacterium glutamicum; test: Antibacterial activity against Corynebacterium glutamicum ATCC 13032 cultured in MHB medium assessed as no bacterial growth incubated at 20 degC for 24 hrs by microdilution susceptibility test; assay type: functional; conditions: ATCC 13032, 24 h
In short: (§1)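 Broth microdilution per CLSI M07-A9 with modifications. Inoculum about 2.5–3 x 10⁴ cells/mL in Mueller-Hinton broth, mixed 1:1 with test derivative. DMSO stocks diluted in double-distilled water, final DMSO <1%. Incubation 24 h at 37 °C (20 °C for C. glutamicum). Growth and sterility controls included; oxytetracycline reference.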

[2] = system: Escherichia coli; test: Antibacterial activity against Escherichia coli ATCC 25922 cultured in MHB medium assessed as no bacterial growth incubated at 37 degC for 24 hrs by microdilution susceptibility test; assay type: functional; conditions: ATCC 25922, 24 h; in short: as §1
[3] = system: Pseudomonas aeruginosa; test: Antibacterial activity against Pseudomonas aeruginosa PA01 DSM 19880 (ATCC 15692) cultured in MHB medium assessed as no bacterial growth incubated at 37 degC for 24 hrs by microdilution susceptibility test; assay type: functional; conditions: PAO1 DSM 19880 (ATCC 15692); in short: as §1
[4] = system: Erythrocyte; test: Hemolytic activity against human RBC incubated for 1 hr; assay type: cell-based
In short: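 Heparinized human blood washed three times in warm PBS and set to 10% hct. Erythrocytes at 1% v/v final, with compound in PBS (DMSO <1%), shaken 1 h at 37 °C and then centrifuged. Supernatant absorbance read at 405 and 545 nm after PBS background subtraction. Haemolysis taken relative to 1% Triton X-100. Three independent replicates, EC50 averaged.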

[5] = Selectivity index, ratio of EC50 for hemolytic activity against human RBC to MIC for antibacterial activity against Staphylococcus aureus ATCC 9144; assay type: toxicity; conditions: human red blood cells (RBC)
In short: (§2)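 Selectivity index is the RBC haemolysis EC50 divided by the MIC against the E. coli or S. aureus reference strain.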

[6] = Selectivity index, ratio of EC50 for hemolytic activity against human RBC to MIC for antibacterial activity against Escherichia coli ATCC 25922; assay type: toxicity; conditions: human red blood cells (RBC); in short: as §2
[7] = system: Staphylococcus aureus; test: Antibacterial activity against multidrug-resistant Staphylococcus aureus N315 cultured in MHB medium assessed as reduction in bacterial growth incubated for 24 hrs by microdilution susceptibility test; assay type: functional; conditions: N315, 24 h
In short: (§3)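 Broth microdilution per CLSI M07-A9 (modified). Working solutions made from concentrated DMSO stocks kept at r.t., diluted in double-distilled water, final DMSO <1%. Inoculum 1–1.2 x 10⁶ cells/mL in Mueller-Hinton broth, mixed 1:1 with compound. 37 °C, 24 h, four parallels. Read as OD₆₀₀. Where precipitation left residual OD, the point of major OD decrease was taken as the inhibitory concentration.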

[8] = system: Staphylococcus aureus; test: Antibacterial activity against multidrug-resistant Staphylococcus aureus 85/2082 cultured in MHB medium assessed as reduction in bacterial growth incubated for 24 hrs by microdilution susceptibility test; assay type: functional; conditions: 85/2082, 24 h; in short: as §3
[9] = system: Staphylococcus aureus; test: Antibacterial activity against multidrug-resistant Staphylococcus aureus WIS cultured in MHB medium assessed as reduction in bacterial growth incubated for 24 hrs by microdilution susceptibility test; assay type: functional; in short: as §3
[10] = system: Enterococcus faecium; test: Antibacterial activity against multidrug-resistant Enterococcus faecium 50673722 cultured in BHIB medium assessed as reduction in bacterial growth incubated for 24 hrs by microdilution susceptibility test; assay type: functional; conditions: Enterococcus faecium, 50673722, 24 h
In short: (§4)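 Enterococci grown in Brain Heart Infusion broth, otherwise broth microdilution per CLSI M07-A9 (modified). Concentrated DMSO stocks kept at r.t. and diluted in double-distilled water, final DMSO <1%. Inoculum 1–1.2 x 10⁶ cells/mL mixed 1:1 with compound. 37 °C, 24 h, four parallels. OD₆₀₀ read-out, lowest concentration with no growth.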

[11] = system: Enterococcus faecium; test: Antibacterial activity against multidrug-resistant Enterococcus faecium K36-18 cultured in BHIB medium assessed as reduction in bacterial growth incubated for 24 hrs by microdilution susceptibility test; assay type: functional; conditions: K36-18, 24 h; in short: as §4
[12] = system: Enterococcus faecium; test: Antibacterial activity against multidrug-resistant Enterococcus faecium 50758899 cultured in BHIB medium assessed as reduction in bacterial growth incubated for 24 hrs by microdilution susceptibility test; assay type: functional; conditions: Enterococcus faecium, 50758899, 24 h; in short: as §4
[13] = system: Enterococcus faecium; test: Antibacterial activity against multidrug-resistant Enterococcus faecium TUH50-22 cultured in BHIB medium assessed as reduction in bacterial growth incubated for 24 hrs by microdilution susceptibility test; assay type: functional; conditions: TUH50-22, 24 h; in short: as §4
[14] = system: Escherichia coli; test: Antibacterial activity against multidrug-resistant Escherichia coli 50579417 producing oxcillinase-48 cultured in MHB medium assessed as reduction in bacterial growth incubated for 24 hrs by microdilution susceptibility test; assay type: functional; conditions: Escherichia coli, 50579417, 24 h; in short: as §3
[15] = system: Escherichia coli; test: Antibacterial activity against multidrug-resistant Escherichia coli 50676002 producing New Delhi metallo-beta-lactamase-1 cultured in MHB medium assessed as reduction in bacterial growth incubated for 24 hrs by microdilution susceptibility test; assay type: functional; conditions: Escherichia coli, 50676002, 24 h; in short: as §3
[16] = system: Pseudomonas aeruginosa; test: Antibacterial activity against multidrug-resistant Pseudomonas aeruginosa K34-7 producing Verona integron encoded metallo beta-lactamse-2 cultured in MHB medium assessed as reduction in bacterial growth incubated for 24 hrs by microdilution susceptibility test; assay type: functional; conditions: K34-7, 24 h; in short: as §3
[17] = system: Pseudomonas aeruginosa; test: Antibacterial activity against multidrug-resistant Pseudomonas aeruginosa K34-73 producing Verona integron encoded metallo beta-lactamse-4 cultured in MHB medium assessed as reduction in bacterial growth incubated for 24 hrs by microdilution susceptibility test; assay type: functional; conditions: K34-73, 24 h; in short: as §3
[18] = system: Pseudomonas aeruginosa; test: Antibacterial activity against multidrug-resistant Pseudomonas aeruginosa 50692172 producing New Delhi metallo-beta-lactamase-1 cultured in MHB medium assessed as reduction in bacterial growth incubated for 24 hrs by microdilution susceptibility test; assay type: functional; conditions: Pseudomonas aeruginosa, 50692172, 24 h; in short: as §3
[19] = system: Pseudomonas aeruginosa; test: Antibacterial activity against multidrug-resistant Pseudomonas aeruginosa 50692520 producing Verona integron encoded metallo beta-lactamse cultured in MHB medium assessed as reduction in bacterial growth incubated for 24 hrs by microdilution susceptibility test; assay type: functional; conditions: Pseudomonas aeruginosa, 50692520, 24 h; in short: as §3
[20] = system: Klebsiella pneumoniae; test: Antibacterial activity against multidrug-resistant Klebsiella pneumoniae K66-45 producing New Delhi metallo-beta-lactamase-1 cultured in MHB medium assessed as reduction in bacterial growth incubated for 24 hrs by microdilution susceptibility test; assay type: functional; conditions: K66-45, 24 h; in short: as §3
[21] = system: Klebsiella pneumoniae; test: Antibacterial activity against multidrug-resistant Klebsiella pneumoniae 50625602 producing oxcillinase-245 cultured in MHB medium assessed as reduction in bacterial growth incubated for 24 hrs by microdilution susceptibility test; assay type: functional; conditions: Klebsiella pneumoniae, 50625602, 24 h; in short: as §3
[22] = system: Klebsiella pneumoniae; test: Antibacterial activity against multidrug-resistant Klebsiella pneumoniae 50667959 producing Verona integron encoded metallo beta-lactamse-1 cultured in MHB medium assessed as reduction in bacterial growth incubated for 24 hrs by microdilution susceptibility test; assay type: functional; conditions: Klebsiella pneumoniae, 50667959, 24 h; in short: as §3
[23] = system: Acinetobacter baumannii; test: Antibacterial activity against multidrug-resistant Acinetobacter baumannii K12-21 producing oxcillinase-58 cultured in MHB medium assessed as reduction in bacterial growth incubated for 24 hrs by microdilution susceptibility test; assay type: functional; conditions: K12-21, 24 h; in short: as §3
[24] = system: Acinetobacter baumannii; test: Antibacterial activity against multidrug-resistant Acinetobacter baumannii K44-35 producing oxcillinase-23 cultured in MHB medium assessed as reduction in bacterial growth incubated for 24 hrs by microdilution susceptibility test; assay type: functional; conditions: K44-35, 24 h; in short: as §3

Row | SMILES | MIC [1] [µg/mL] | MIC [2] [µg/mL] | MIC [3] [µg/mL] | EC50 [4] [µg/mL] | selectivity ratio [5] | selectivity ratio [6] | MIC [7] [µg/mL] | MIC [8] [µg/mL] | MIC [9] [µg/mL] | MIC [10] [µg/mL] | MIC [11] [µg/mL] | MIC [12] [µg/mL] | MIC [13] [µg/mL] | MIC [14] [µg/mL] | MIC [15] [µg/mL] | MIC [16] [µg/mL] | MIC [17] [µg/mL] | MIC [18] [µg/mL] | MIC [19] [µg/mL] | MIC [20] [µg/mL] | also measured
1 | NCCNCC(CN)(Cc1ccccc1Br)Cc1ccccc1Br | 2 (≈ 4.39 µM) | 16 (≈ 35.1 µM) | 16 (≈ 35.1 µM) | 209 (≈ 459 µM) | 13 | 13 | 8 (≈ 17.6 µM) | 8 (≈ 17.6 µM) | 8 (≈ 17.6 µM) | 16 (≈ 35.1 µM) | 16 (≈ 35.1 µM) | 16 (≈ 35.1 µM) | 16 (≈ 35.1 µM) | 16 (≈ 35.1 µM) | 16 (≈ 35.1 µM) | 32 (≈ 70.3 µM) | 32 (≈ 70.3 µM) | 32 (≈ 70.3 µM) | 16 (≈ 35.1 µM) | 16 (≈ 35.1 µM) | MIC [21]: 16 µg/mL (≈ 35.1 µM); MIC [22]: 16 µg/mL (≈ 35.1 µM); MIC [23]: 16 µg/mL (≈ 35.1 µM); MIC [24]: 16 µg/mL (≈ 35.1 µM)
2 | N#CC(Cc1cc(C(F)(F)F)cc(C(F)(F)F)c1)(Cc1cc(C(F)(F)F)cc(C(F)(F)F)c1)C(=O)NCCN | 8 (≈ 13.8 µM) | 32 (≈ 55.2 µM) | 64 (≈ 110 µM) | 282 (≈ 487 µM) | 18 | 9 | > 32 | 32 (≈ 55.2 µM) | 16 (≈ 27.6 µM) | 16 (≈ 27.6 µM) | 8 (≈ 13.8 µM) | 8 (≈ 13.8 µM) | 8 (≈ 13.8 µM) | > 32 | > 32 | > 32 | > 32 | > 32 | > 32 | > 32 | MIC [21]: > 32 µg/mL; MIC [22]: > 32 µg/mL; MIC [23]: > 32 µg/mL; MIC [24]: > 32 µg/mL
3 | NCCNC(=O)C(CN)(Cc1ccc(F)c2ccccc12)Cc1ccc(F)c2ccccc12 | 2 (≈ 4.47 µM) | 4 (≈ 8.94 µM) | 8 (≈ 17.9 µM) | 74 (≈ 165 µM) | 19 | 19 | 16 (≈ 35.8 µM) | 8 (≈ 17.9 µM) | 16 (≈ 35.8 µM) | 16 (≈ 35.8 µM) | 16 (≈ 35.8 µM) | 8 (≈ 17.9 µM) | 8 (≈ 17.9 µM) | 8 (≈ 17.9 µM) | 8 (≈ 17.9 µM) | > 32 | 32 (≈ 71.5 µM) | > 32 | > 32 | 8 (≈ 17.9 µM) | MIC [21]: 8 µg/mL (≈ 17.9 µM); MIC [22]: 8 µg/mL (≈ 17.9 µM); MIC [23]: 32 µg/mL (≈ 71.5 µM); MIC [24]: > 32 µg/mL
4 | NCCNCC(CN)(Cc1cc(Br)cc(Br)c1)Cc1cc(Br)cc(Br)c1 | 1 (≈ 1.63 µM) | 4 (≈ 6.52 µM) | 4 (≈ 6.52 µM) | 24 (≈ 39.1 µM) | 12 | 6 | 4 (≈ 6.52 µM) | 8 (≈ 13 µM) | 8 (≈ 13 µM) | 4 (≈ 6.52 µM) | 8 (≈ 13 µM) | 4 (≈ 6.52 µM) | 4 (≈ 6.52 µM) | 16 (≈ 26.1 µM) | 8 (≈ 13 µM) | 16 (≈ 26.1 µM) | 16 (≈ 26.1 µM) | 32 (≈ 52.2 µM) | 32 (≈ 52.2 µM) | 8 (≈ 13 µM) | MIC [21]: 16 µg/mL (≈ 26.1 µM); MIC [22]: 16 µg/mL (≈ 26.1 µM); MIC [23]: 16 µg/mL (≈ 26.1 µM); MIC [24]: 8 µg/mL (≈ 13 µM)
